Converted amounts (≈) assume the structure as drawn. The source made the active and inactive calls. No cut-off for these calls is given here.
Columns and labels:
[1] = system: Cryptococcus neoformans; test: Inhibition of glucosylceramide synthesis in Cryptococcus neoformans H99 in presence of [3H]palmitate; type: functional, organism-based; settings: var grubii H99
[2] = system: J774; test: Inhibition of glucosylceramide synthesis in mouse J774 cells in presence of [3H]palmitate; type: cell-based
[3] = system: Cryptococcus neoformans; test: Antifungal activity against Cryptococcus neoformans H99 infected in CBA/J mouse assessed as increase in survival at 1.2 mg/kg, ip; type: functional, organism-based; settings: var grubii H99
[4] = system: Cryptococcus neoformans; test: Antifungal activity against Cryptococcus neoformans H99 measured after 24 to 72 hrs; type: functional; settings: var grubii H99
How it was run: (§1)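 Modified CLSI broth microdilution with inoculum per M27A3. Compounds were serially diluted 32 to 0.03 μg/mL. Media: C. neoformans in HEPES-buffered YNB without amino acids (pH 7.0, 2% glucose); Candida strains in YNB without ammonium sulfate or amino acids plus 1% asparagine (pH 7.0, 2% glucose); A. fumigatus in RPMI (pH 7.0, 2% glucose).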

[5] = system: Cryptococcus neoformans; test: Fungicidal activity against Cryptococcus neoformans H99 measured after 72 hrs by time-kill assay; type: functional, var grubii H99
How it was run: (§2)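 Overnight C. neoformans washed in PBS and resuspended in HEPES-buffered YNB, pH 7.4. 2 × 10⁴ cells exposed to a range of drug concentrations in 10 mL with 0.5% DMSO final, at 37°C, 5% CO₂, shaking at 200 rpm. Aliquots sampled over 96 h, diluted and plated on YPD; CFU counted after 48 h at 30°C.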

[6] = system: A549; test: Cytotoxicity against human A549 cells after 24 to 48 hrs by MTT assay; type: functional; settings: read-out: LD50 (the source's name)
How it was run: (§3)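 A549 and HepG2 kept in DMEM with 10% FBS and 1% pen-strep. At passage 7, seeded at 10⁵ cells/well and allowed to adhere 14 h. Compound added at 0.03–128 μg/mL, untreated wells as controls. Incubation 37°C, 5% CO₂ for 24 or 48 h. MTT (5 mg/mL in PBS) added for 4 h, formazan dissolved in DMSO, OD570.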

[7] = system: HepG2; test: Cytotoxicity against human HepG2 cells after 24 to 48 hrs by MTT assay; type: functional; settings: read-out: LD50 (the source's name); how it was run: as §3
[8] = Selectivity index, ratio of LD50 for human A549 cells to MIC80 for Cryptococcus neoformans H99; type: toxicity; settings: read-out: Selectivity Index
How it was run: (§4)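 SI = LD₅₀/MIC₈₀. Cytotoxicity: A549 or HepG2 cells (DMEM, 10% FBS, passage 7, 10⁵ cells/well) adhered 14 h, then exposed to 0.03–128 μg/mL for 24 or 48 h at 37°C, 5% CO₂; MTT 4 h, formazan dissolved in DMSO, read at 570 nm. MIC₈₀ against C. neoformans from broth microdilution in HEPES-buffered YNB, pH 7.0.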

[9] = Selectivity index, ratio of LD50 for human HepG2 cells to MIC80 for Cryptococcus neoformans H99; type: toxicity; settings: read-out: Selectivity Index; how it was run: as §4
[10] = system: Cryptococcus neoformans; test: Antifungal activity against Cryptococcus neoformans H99 assessed as FICI in presence of fluconazole; type: functional, var grubii H99
How it was run: (§5)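 Checkerboard combination scored by fractional inhibitory concentration index. Acylhydrazone serially diluted 16 to 0.015 μg/mL (11 dilutions). Partner drug in seven dilutions: fluconazole 12 to 0.19 μg/mL, amphotericin B 5 to 0.078 μg/mL, caspofungin, itraconazole or voriconazole 8 to 0.007 μg/mL.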

[11] = system: Candida albicans; test: Antifungal activity against Candida albicans measured after 24 to 72 hrs; type: functional; how it was run: as §1
[12] = system: [Candida] auris; test: Antifungal activity against Candida auris measured after 24 to 72 hrs; type: functional; settings: Candidozyma auris; how it was run: as §1
[13] = system: Pichia kudriavzevii; test: Antifungal activity against Candida krusei measured after 24 to 72 hrs; type: functional
How it was run: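 MIC by modified CLSI broth microdilution. Candida strains grown in YNB without ammonium sulfate or amino acids with 1% asparagine, pH 7.0, 2% glucose. Inoculum per CLSI M27A3. Compound serially diluted 32 to 0.03 μg/mL. Incubation 37°C, 5% CO₂, 24–72 h, then OD450. MIC80 taken as the lowest concentration giving 80% growth inhibition versus untreated control.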

[14] = system: Candida parapsilosis; test: Antifungal activity against Candida parapsilosis measured after 24 to 72 hrs; type: functional; settings: Lodderomyces parapsilosis; how it was run: as §1
[15] = system: Aspergillus fumigatus; test: Antifungal activity against Aspergillus fumigatus measured after 24 to 72 hrs; type: functional; how it was run: as §1
[16] = system: Candida albicans; test: Antifungal activity against Candida albicans assessed as FICI in presence of fluconazole; type: functional; how it was run: as §5
[17] = system: Pichia kudriavzevii; test: Antifungal activity against fluconazole-resistant Candida krusei assessed as FICI in presence of fluconazole; type: functional
How it was run: (§6)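 Checkerboard in 96-well plate. Test compound diluted 16 to 0.015 μg/mL (11 dilutions) against the partner drug in seven dilutions: fluconazole 12 to 0.19 μg/mL, caspofungin, itraconazole or voriconazole 8 to 0.007 μg/mL. Fractional inhibitory concentration index (FICI) calculated from the combinations.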

[18] = system: Pichia kudriavzevii; test: Antifungal activity against Candida krusei 6258 assessed as FICI in presence of fluconazole; type: functional; how it was run: as §5
[19] = system: [Candida] auris; test: Antifungal activity against Candida auris assessed as FICI in presence of fluconazole; type: functional, Candidozyma auris; how it was run: as §5
[20] = system: Candida parapsilosis; test: Antifungal activity against Candida parapsilosis assessed as FICI in presence of fluconazole; type: functional; how it was run: as §5
[21] = system: Aspergillus fumigatus; test: Antifungal activity against Aspergillus fumigatus assessed as FICI in presence of fluconazole; type: functional; how it was run: as §5
[22] = system: Cryptococcus neoformans; test: Antifungal activity against Cryptococcus neoformans H99 assessed as FICI in presence of voriconazole; type: functional, var grubii H99; how it was run: as §5
[23] = system: Candida albicans; test: Antifungal activity against Candida albicans assessed as FICI in presence of voriconazole; type: functional; how it was run: as §5
[24] = system: Pichia kudriavzevii; test: Antifungal activity against fluconazole-resistant Candida krusei assessed as FICI in presence of voriconazole; type: functional; how it was run: as §6
[25] = system: Pichia kudriavzevii; test: Antifungal activity against Candida krusei 6258 assessed as FICI in presence of voriconazole; type: functional; how it was run: as §5
[26] = system: [Candida] auris; test: Antifungal activity against Candida auris assessed as FICI in presence of voriconazole; type: functional, Candidozyma auris; how it was run: as §5
[27] = system: Candida parapsilosis; test: Antifungal activity against Candida parapsilosis assessed as FICI in presence of voriconazole; type: functional; how it was run: as §5
[28] = system: Aspergillus fumigatus; test: Antifungal activity against Aspergillus fumigatus assessed as FICI in presence of voriconazole; type: functional; how it was run: as §5
[29] = system: Cryptococcus neoformans; test: Antifungal activity against Cryptococcus neoformans H99 assessed as FICI in presence of itraconazole; type: functional, var grubii H99; how it was run: as §5
[30] = system: Candida albicans; test: Antifungal activity against Candida albicans assessed as FICI in presence of itraconazole; type: functional; how it was run: as §5
[31] = system: Pichia kudriavzevii; test: Antifungal activity against fluconazole-resistant Candida krusei assessed as FICI in presence of itraconazole; type: functional; how it was run: as §6
[32] = system: Pichia kudriavzevii; test: Antifungal activity against Candida krusei 6258 assessed as FICI in presence of itraconazole; type: functional; how it was run: as §5
[33] = system: [Candida] auris; test: Antifungal activity against Candida auris assessed as FICI in presence of itraconazole; type: functional, Candidozyma auris; how it was run: as §5
[34] = system: Candida parapsilosis; test: Antifungal activity against Candida parapsilosis assessed as FICI in presence of itraconazole; type: functional; how it was run: as §5
[35] = system: Aspergillus fumigatus; test: Antifungal activity against Aspergillus fumigatus assessed as FICI in presence of itraconazole; type: functional; how it was run: as §5
[36] = system: Candida albicans; test: Antifungal activity against Candida albicans assessed as FICI in presence of caspofungin; type: functional; how it was run: as §5
[37] = system: Pichia kudriavzevii; test: Antifungal activity against fluconazole-resistant Candida krusei assessed as FICI in presence of caspofungin; type: functional; how it was run: as §6
[38] = system: Pichia kudriavzevii; test: Antifungal activity against Candida krusei 6258 assessed as FICI in presence of caspofungin; type: functional; how it was run: as §5
[39] = system: [Candida] auris; test: Antifungal activity against Candida auris assessed as FICI in presence of caspofungin; type: functional, Candidozyma auris; how it was run: as §5
[40] = system: Candida parapsilosis; test: Antifungal activity against Candida parapsilosis assessed as FICI in presence of caspofungin; type: functional; how it was run: as §5
[41] = system: Cryptococcus neoformans; test: Antifungal activity against Cryptococcus neoformans H99 assessed as FICI in presence of amphotericin B; type: functional, var grubii H99; how it was run: as §5
[42] = system: Cryptococcus neoformans; test: Fungicidal activity against Cryptococcus neoformans H99 measured up to 96 hrs by time-kill assay; type: functional, organism-based; settings: var grubii H99; how it was run: as §2

## Cc1ccccc1C(=O)N/N=C/c1cc(Br)ccc1O
[1]
  inhibition: Dose-dependent effect
[2]
  inhibition (INH): Dose-dependent effect
[3]
  Activity: Active

## O=C(N/N=C/c1ccc(Br)cc1O)c1ccc(Br)cc1Br
[4]
  MIC80: 0.06 µg/mL (≈ 0.126 µM)
[5]
  MFC100: 0.06 µg/mL (≈ 0.126 µM)
[6]
  CC50: 64 µg/mL (≈ 134 µM)
[7]
  CC50: 128 µg/mL (≈ 268 µM)
[8]
  selectivity ratio: 1070
[9]
  selectivity ratio: 2130
[10]
  fractional inhibitory concentration index (FICI): 0.065
[11]
  MIC80: > 16 µg/mL
[12]
  MIC80: > 16 µg/mL
[13]
  MIC80: > 16 µg/mL
[14]
  MIC80: 8 µg/mL (≈ 16.8 µM)
[15]
  MIC80: > 16 µg/mL
[16]
  fractional inhibitory concentration index (FICI): 0.625
[17]
  fractional inhibitory concentration index (FICI): 2
[18]
  fractional inhibitory concentration index (FICI): 2
[19]
  fractional inhibitory concentration index (FICI): 2
[20]
  fractional inhibitory concentration index (FICI): 1.002
[21]
  fractional inhibitory concentration index (FICI): 2
[22]
  fractional inhibitory concentration index (FICI): 0.072
[23]
  fractional inhibitory concentration index (FICI): 0.256
[24]
  fractional inhibitory concentration index (FICI): 0.281
[25]
  fractional inhibitory concentration index (FICI): 1.25
[26]
  fractional inhibitory concentration index (FICI): 1.016
[27]
  fractional inhibitory concentration index (FICI): 0.076
[28]
  fractional inhibitory concentration index (FICI): 0.515
[29]
  fractional inhibitory concentration index (FICI): 0.072
[30]
  fractional inhibitory concentration index (FICI): 0.128
[31]
  fractional inhibitory concentration index (FICI): 0.252
[32]
  fractional inhibitory concentration index (FICI): 1.063
[33]
  fractional inhibitory concentration index (FICI): 0.508
[34]
  fractional inhibitory concentration index (FICI): 0.124
[35]
  fractional inhibitory concentration index (FICI): 0.484
[36]
  fractional inhibitory concentration index (FICI): 0.502
[37]
  fractional inhibitory concentration index (FICI): 2
[38]
  fractional inhibitory concentration index (FICI): 2
[39]
  fractional inhibitory concentration index (FICI): 2
[40]
  fractional inhibitory concentration index (FICI): 2
[41]
  fractional inhibitory concentration index (FICI): 0.086
[42]
  Activity: Dose-dependent effect

— ChEMBL document CHEMBL4334465, “SAR Studies on Aromatic Acylhydrazone-Based Inhibitors of Fungal Sphingolipid Synthesis as Next-Generation Antifungal Agents” (J Med Chem, 2019)
